This passage reports ED50 and MIC results from ChEMBL document CHEMBL1126564, “Synthesis and antimicrobial evaluation of a series of 7-[3-amino (or aminomethyl)-4-aryl (or cyclopropyl)-1-pyrrolidinyl]-4-quinolone- and -1,8-naphthyridone-3-carboxylic acids” (1993).

In brackets after ≈: the same amount, converted by molar mass.

Common to all, as to format: functional
Test [1] relates to Mus musculus. Put plainly: Median protective dose determined in acute lethal system infection caused by Escherichia coli vogel in CD-1 mice (single dose sc). As to conditions: read-out: PD50. A digest of the protocol: (§1)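 Acute lethal systemic infection in female Charles River CD-1 mice; compound given once, orally (po) or subcutaneously (sc), at the time of challenge. Median protective dose (PD50, mg/kg) derived from survival.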

Test [2] deals with Enterococcus faecalis. Put plainly: Minimum inhibitory concentration against […] MGH-2. A digest of the protocol: (§2)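 Standard microdilution method against a panel of five Gram-negative and five Gram-positive bacterial strains. The MIC (µg/mL) was recorded for each strain.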
For test [3], the system named is Klebsiella pneumoniae. As to the kind of experiment: Minimum inhibitory concentration against Klebsiella pneumoniae MGH-2. In short, it runs like this: as §2
The test system of test [4] is Mus musculus. As to the kind of experiment: Median protective dose determined in acute lethal system infection caused by Streptococcus pyogenes C-203 in CD-1 mice (single dose sc). To be noted: read-out: PD50. A digest of the protocol:
as §1

The species named for test [5] is Mus musculus. Put plainly: Median protective dose determined in acute lethal system infection caused by Escherichia coli vogel in CD-1 mice (single dose perorally). As to conditions: po, read-out: PD50. A digest of the protocol:
as §1

Test [6] is filed under the species Mus musculus. As to the kind of experiment: Median protective dose determined in acute lethal system infection caused by Streptococcus pyogenes C-203 in CD-1 mice (single dose perorally). To be noted: po, read-out: PD50. A digest of the protocol:
as §1

The subject of test [7] is Providencia rettgeri. Put plainly: Minimum inhibitory concentration against Providencia rettgeri M-1771. A digest of the protocol:
as §2

Test [8] has as its system Streptococcus pyogenes. Put plainly: Minimum inhibitory concentration against Streptococcus pyogenes C-203. In short, it runs like this:
as §2

The test system of test [9] is Pseudomonas aeruginosa. Put plainly: Minimum inhibitory concentration against Pseudomonas aeruginosa UI-18. In short, it runs like this:
as §2

The subject of test [10] is Staphylococcus aureus. Put plainly: Minimum inhibitory concentration against Staphylococcus aureus UC-76. In short, it runs like this:
as §2

In test [11] the test system is Streptococcus pneumoniae. Put plainly: Minimum inhibitory concentration against Streptococcus pneumoniae SV-1. In short, it runs like this:
as §2

The test system of test [12] is Escherichia coli. Put plainly: Minimum inhibitory concentration against Escherichia coli Vogel. A digest of the protocol:
as §2

Test [13] has as its system Enterobacter cloacae. As to the kind of experiment: Minimum inhibitory concentration against […] MA-2646. A digest of the protocol:
as §2

Test [14] concerns Staphylococcus aureus. Put plainly: Minimum inhibitory concentration against Staphylococcus aureus H-228. A digest of the protocol:
as §2

[15] abbreviates: Enterococcus faecalis, read-out: MIC.
Where [16] appears, read: Klebsiella pneumoniae, read-out: MIC.
Setting [17] is: Providencia rettgeri, read-out: MIC.
The mark [18] stands for this setting: Streptococcus pyogenes, read-out: MIC.
[19] abbreviates: Pseudomonas aeruginosa, read-out: MIC.
Where [20] appears, read: Staphylococcus aureus, read-out: MIC.
Setting [21] is: Streptococcus pneumoniae, read-out: MIC.
The mark [22] stands for this setting: Escherichia coli, read-out: MIC.
[23] abbreviates: Enterobacter cloacae, read-out: MIC.

For the compound `COc1ccccc1C1CN(c2nc3c(cc2F)c(=O)c(C(=O)O)cn3C2CC2)CC1N` (stereo in doubt), the ED50 came to 28 mg/kg in test [1], 22 mg/kg in test [4], 37 mg/kg in test [5] and 44 mg/kg in test [6]. Further, the MIC (commonly the lowest concentration found to suppress growth) in test [2] was 0.2 µg/mL (≈ 0.456 µM); in test [3], 0.4 µg/mL (≈ 0.912 µM); in test [7], 0.8 µg/mL (≈ 1.82 µM); in test [8], 0.2 µg/mL (≈ 0.456 µM); in test [9], 3.1 µg/mL (≈ 7.07 µM); in test [10], 0.05 µg/mL (≈ 0.114 µM). Also, the MIC in test [11] was found to be 0.1 µg/mL (≈ 0.228 µM); in [12], 0.2 µg/mL (≈ 0.456 µM); in [13], 0.2 µg/mL (≈ 0.456 µM); in test [14], 0.1 µg/mL (≈ 0.228 µM).

Take `NC1CN(c2c(F)cc3c(=O)c(C(=O)O)cn(C4CC4)c3c2F)CC1c1ccc(F)cc1` (trans isomer): the MIC in test [2] (setting [15]) turned out to be 0.1 µg/mL (≈ 0.226 µM); in test [3] (setting [16]), 0.1 µg/mL (≈ 0.226 µM); in test [7] (setting [17]) it was 0.2 µg/mL (≈ 0.451 µM); in [8] (setting [18]), 0.1 µg/mL (≈ 0.226 µM); in [9] (setting [19]), 1.6 µg/mL (≈ 3.61 µM); in [10] (setting [20]), 0.013 µg/mL (≈ 0.0293 µM). Also, the MIC in test [11] (setting [21]) was 0.1 µg/mL (≈ 0.226 µM); in test [12] (setting [22]), 0.1 µg/mL (≈ 0.226 µM); in [13] (setting [23]) it was 0.1 µg/mL (≈ 0.226 µM); in [14] (setting [20]), 0.025 µg/mL (≈ 0.0564 µM). The ED50 in test [4] is 40 mg/kg; in test [6] it was 44 mg/kg.

Consider `NC1CN(c2c(F)cc3c(=O)c(C(=O)O)cn(C4CC4)c3c2F)CC1c1ccccc1` (trans isomer), for which the ED50 was 7 mg/kg in test [1], 1.6 mg/kg in test [4], 15.5 mg/kg in test [5] and 10 mg/kg in test [6]. Besides, the MIC in test [2] (setting [15]) worked out at 0.1 µg/mL (≈ 0.235 µM); in [3] (setting [16]), 0.05 µg/mL (≈ 0.118 µM); in test [7] (setting [17]), 0.1 µg/mL (≈ 0.235 µM); in test [8] (setting [18]), 0.1 µg/mL (≈ 0.235 µM); in [9] (setting [19]) it was 0.8 µg/mL (≈ 1.88 µM); in test [10] (setting [20]), 0.013 µg/mL (≈ 0.0306 µM). Also, the MIC in test [11] (setting [21]) was found to be 0.1 µg/mL (≈ 0.235 µM); in [12] (setting [22]), 0.025 µg/mL (≈ 0.0588 µM); in test [13] (setting [23]) it was 0.025 µg/mL (≈ 0.0588 µM); in test [14] (setting [20]) it was 0.025 µg/mL (≈ 0.0588 µM).
